Experimental data of several laboratories.
Protocols differ between the studies behind these lines.
FGFR3: Fibroblast growth factor receptor 3 (FGFR3, Homo sapiens, UniProt P22607)
FGFR3 G697C: Fibroblast growth factor receptor 3 (FGFR3, Homo sapiens, UniProt P22607, G697C)

SMILES	target	test	setting	remaining binding
Cc1cnn2ncc(-c3ccnc(N(C)C)n3)c2c1	FGFR3	binding	1 µM	100%
Nc1ncc2c(n1)-c1c([nH]c3ccc(C#CC4CC4)cc13)CCCC2	FGFR3 G697C	binding, competition with immobilised ligand	1 µM	100%
C[C@@]1(Cc2ccc(C#N)cc2)C(=O)N(c2cc(Cl)cc(Cl)c2)c2ncc(C(=O)NC3(c4nc(C5CCC5)no4)CC3)n21	FGFR3 G697C	cell-free assay, competition with immobilised ligand	1 µM	100%
COc1cnc(Nc2cccc(S(N)(=O)=O)c2)nc1N1CCN(c2ccccc2)C(=O)C1	FGFR3 G697C	binding, competition with immobilised ligand	1 µM	92%
Cc1cc(C)c(-n2ccn3nc(-c4cccnc4)cc23)cc1NC(=O)c1cc(C#N)cc(S(F)(F)(F)(F)F)c1	FGFR3	cell-free assay, competition with immobilised ligand	0.1 µM	95.6%
COc1cnc(Nc2cccc(S(N)(=O)=O)c2)nc1N1CCN(c2ccccc2)CC1	FGFR3 G697C	binding, competition with immobilised ligand	1 µM	100%
N[C@H]1CCN(c2nccc(-c3cnn4ncccc34)n2)C1	FGFR3	binding	1 µM	84%
CN1CCN(c2ccc(Nc3nccc(-c4cccc([N+](=O)[O-])c4)n3)cc2C(F)(F)F)CC1	FGFR3 G697C	binding	10 µM	63%
O=C(NCC1CCOCC1)c1n[nH]cc1NC(=O)c1c(F)cccc1F	FGFR3 G697C	binding, competition with immobilised ligand	1 µM	100%
CN(C)c1ncnc(-c2ccc3nc(Nc4cc(CN5CCN(C(=O)CC(F)(F)F)CC5)ccn4)[nH]c3c2)c1Cl	FGFR3	cell-free assay, competition with immobilised ligand	1 µM	100%
C[C@H]1CCN(c2nccc(-c3cnn4ncccc34)n2)C1	FGFR3 G697C	binding	1 µM	83%
O=C(c1ccc(Nc2ncc(Cl)c(-c3cc4ccccc4s3)n2)cc1)N1CCC(N2CCCC2)CC1	FGFR3	binding, competition with immobilised ligand	1 µM	38%
COc1ccnn2ncc(-c3ccnc(N(C)C)n3)c12	FGFR3	binding	1 µM	95%
CCCOc1ccc([C@H]2[C@H](C(=O)O)[C@@H](c3ccc4c(c3)OCO4)CN2CC(=O)Nc2c(CC)cccc2CC)cc1	FGFR3 G697C	cell-free assay, competition with immobilised ligand	1 µM	85%
C[C@@H](c1ccc(-n2cnc3c(N)ncnc32)cc1)N1CCc2nn(C)c(Cc3ccccc3)c2C1=O	FGFR3	binding, competition with immobilised ligand	0.1 µM	80%
Cc1cnc(Nc2ccc(C(=O)N3CCC(N4CCCC4)CC3)cc2)nc1-c1cc2ccccc2s1	FGFR3	binding, competition with immobilised ligand	1 µM	23%
COCCOc1nc(-c2ccc(Cl)nc2)nc2c1CN(C(=O)c1ncn3ccccc13)CC2	FGFR3 G697C	cell-free assay, competition with immobilised ligand	0.1 µM	100%
O=C(c1ccc(Nc2ncc(Cl)c(-c3ccc(Cl)s3)n2)cc1)N1CCC(N2CCCC2)CC1	FGFR3	binding, competition with immobilised ligand	1 µM	19%
Cc1cc(-n2nc(Cc3cc(F)cc(C(F)(F)F)c3)nc2C)ccc1C(N)=O	FGFR3 G697C	cell-free assay, competition with immobilised ligand	1 µM	100%
c1cncc(-c2cccc(Nc3nccc(NC4CCCCC4)n3)c2)c1	FGFR3 G697C	binding, competition with immobilised ligand	10 µM	51%
c1cnn2ncc(-c3ccnc(N4CCC45COC5)n3)c2c1	FGFR3	binding	1 µM	100%
CC(C)CC(=O)N1CCc2nc(-c3ccc(Br)cc3)nc(N(C)Cc3ccccc3)c2C1	FGFR3	cell-free assay, competition with immobilised ligand	0.1 µM	100%
CN(CCCC(F)(F)F)c1nccc(-c2cnn3ncccc23)n1	FGFR3	binding	1 µM	93%
CC(C)(C)c1ccc(-c2nc(CBr)nn2-c2cccc(O)c2)cc1	FGFR3	cell-free assay, competition with immobilised ligand	10 µM	93%
